Screen size: about 20,000 compounds; about 10 (0.05%) were called active. Rule as the data show it: active = inhibition above about 40%; inactive = the rest. Many of the other results were omitted from the sample, so actives are more common in it than they were. Where a SMILES comes first, the peptide text is derived from it. [ ]: non-standard residue; d: D form. ξ: configuration not given here. ξV = CC(C)C(N)C(=O)O
assay: antibacterial activity on E. coli BW25113 – strain BW25113 wild type, absorbance readout, primary screen (AID 552);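 also: bacteria exposed to compound for 20 hours at 37 °C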; details: E. coli BW25113 growth inhibition, OD600; at 10 µM; stronger effect = higher value
How it was run: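 assay system = bacterial strain in a whole-cell growth screen | quantity = inoculum from a 1:1000 dilution of a 1.5 h subculture | buffer or medium = LB broth with 50 µg/mL kanamycin | compound dosing = one dose, 10 µM final | schedule = compound exposure of 20 h at 37 °C | technique = absorbance at 615 nm as a measure of bacterial growth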

inhibition, inactive:
CC1(C)CC(=O)C=C(NCc2ccncc2)C1 -1.29%
O=C(O)Cc1ccc(NC(=O)c2cccs2)cc1 -19.2%
CCOC(=O)COc1ccc(Cl)cc1C1NC(=O)NC(C)=C1C(C)=O (configuration not stated) -10.9%
N#CC1=C(N)C(C#N)(C#N)[C@H](c2ccsc2)[C@H]2COCC=C12 -0.035%
Cn1c(=O)c2c(ncn2CC(=O)N2CCN(c3ccccc3)CC2)n(C)c1=O 0.27%
Cc1nonc1NC(=O)c1ccccc1Br -2.2%
C=CCn1c(SCc2nnc(-c3ccccc3)o2)nnc1C(O)c1ccccc1 (configuration not stated) -17.5%
CNC(=O)NCCN1CCCC1=O 7.98%
CCc1cc(Br)ccc1NC(=O)C1CCCO1 (configuration not stated) -16.5%
Cc1nn(CC(=O)Nc2ccc3c(c2)nc(CN2CCCCC2)n3C)c(=O)c2ccccc12 2.04%
CC(=O)NC(C(=O)NCC(N)=O)C(C)C (configuration not stated) (Ac-[ξV]-Gly-NH2) 7.41%
O=S(=O)(N1CCOCC1)N1CCN(c2ccccc2F)CC1 -11.7%
CCOC(=O)c1c(N)c(C#N)nn1-c1ccccc1C(=O)OC -8.34%
NC(=O)CSc1oc(-c2cccs2)nc1S(=O)(=O)c1ccccc1 -19.6%
CN1C(C)(C)CC(NC(=O)CCC(=O)NC2CC(C)(C)N(C)C(C)(C)C2)CC1(C)C -21%
O=C(COc1ccc(F)cc1)N(CC1=CCS(=O)(=O)C1)c1ccccc1 -20.6%
Cc1cc(C)nc(NC2=NCC(=O)N2c2ccc(Cl)cc2)n1 1.06%
Cc1ccc(C(=O)NCC2CCCO2)o1 (configuration not stated) -6.23%
O=C1C2(c3ccccc3)CN(CCCO)CC1(c1ccccc1)CN(CCCO)C2 -16.6%
CCn1c(CNC(=O)c2ccc(OC)c(OC)c2)nnc1SCC(=O)Nc1ccccc1 -11.8%
CCS(=O)(=O)NCCc1ccc(OC)c(OC)c1 -17.9%
Cc1noc(C)c1CSc1nc2cc(S(=O)(=O)N3CCOCC3)ccc2o1 -3.26%
O=C(Nc1ccccc1N1CCCCC1)c1cccc(F)c1 0.18%
CCOC(=O)C1CCN(C(=O)Cn2cc(C#N)c3ccccc32)CC1 6.78%
C/C(=C(\C#N)C(=O)NCCCN1CCOCC1)N(C)C 2.5%
CCOC(=O)c1c(C)nc(-c2ccccc2)nc1NC(=O)C(C)C -20.2%
CCCn1c(C(O)c2cc(OC)ccc2OC)nc2ccccc21 (configuration not stated) -24.6%
O=C(CCN1C(=O)c2ccccc2C1=O)NCCN1CCOCC1 0.59%
COc1cc(C2C(C#N)=C(C)NC3=C2C(=O)CC(C)(C)C3)ccc1O (configuration not stated) 5.23%
COc1ccccc1-c1cc(C(=O)NCCCn2ccnc2)no1 -4.16%
O=C(c1ccco1)N1CCN(C(=O)C2CC(c3ccc(F)cc3)=NO2)CC1 (configuration not stated) 9.27%
O=C(OCC(O)C(O)COC(=O)c1ccccc1)c1ccccc1 (configuration not stated) -18.9%
Cn1nnnc1SCC(=O)N1CCN(C(c2ccccc2)c2ccccc2)CC1 4.16%
CC(=NCc1ccc2c(c1)OCO2)C1=C(O)c2ccccc2C1=O 5.88%
CCCCNC(=O)c1ccccc1NC(=O)c1ccccc1N(C)S(C)(=O)=O -21%
Cc1noc(C)c1C(=O)NC(C)c1ccc2c(c1)OCO2 (configuration not stated) -22.5%
COc1c(C(=O)N2CCCC2)ccc2ccccc12 -8.42%
CN(C)S(=O)(=O)c1ccc(Oc2ccc(S(=O)(=O)N(C)C)cc2)cc1 7.29%
COc1ccc(OC)c(C(=O)c2ccc(C(=O)O)cc2)c1 -4.3%
O=C(NCc1ccco1)c1cc(-c2cccnc2)nc2ccc(Cl)cc12 -19.8%
O=C1CC(c2ccccc2)CC(O)=C1C=NCCN1CCOCC1 (configuration not stated) 0.58%
CC(C)C[C@H](NC(=O)[C@@H]1O[C@H]1C(=O)O)C(=O)NCCCCN=C(N)N -3.4%
Cc1cc(=O)n(C)c(=O)n1CCCNc1ccccc1 8.62%
CC(=O)NCCc1ccc(S(=O)(=O)N(C)C2CCS(=O)(=O)C2)cc1 (configuration not stated) -15.7%
COc1ccc(C(=O)Nc2cccnc2)cc1C(=O)Nc1cccnc1 1.96%
COc1ccc(OC)c(S(=O)(=O)Nc2ccccc2F)c1 -13.8%
Cc1ccc(C)c(S(=O)(=O)N2CC(=O)Nc3ccccc32)c1 -14.8%
Cc1ccc(NC2=NC(c3ccccc3)n3c(nc(C)cc3=O)N2)cc1 (configuration not stated) -1.73%
CC(=O)Nc1ccc(S(=O)(=O)Nc2cccc(NC(=O)C(C)(C)C)c2)cc1 -16.1%
O=C(O)C1CC=C(Cl)CC1C(=O)NCc1ccccc1 (configuration not stated) -2.5%
O=C(C1CCCO1)N(Cc1ccccc1)c1ccccc1 (configuration not stated) -16.8%
Cc1ccc(C(=O)N2CCCCCC2)cc1Br -8.59%
CCCC(=O)Nc1ccc(C(=O)NCCCn2ccnc2)cc1 -11.9%
COC(=O)c1ccc(C2CC(=O)Nc3cc(OC)c(OC)cc32)cc1 (configuration not stated) -20.6%
COc1ccc(CCNS(=O)(=O)c2ccc(C(=O)NCc3ccco3)cc2)cc1OC 8.04%
COc1cc(NS(=O)(=O)c2ccccc2)ccc1-n1nc(C)cc1C -15.6%
Cn1c(=O)n(C)c2cc(C(=O)Nc3ccc4c(c3)OCO4)ccc21 -11.7%
CCOc1ccc(-c2nnn(CC(=O)N3CCN(c4ccc(F)cc4)CC3)n2)cc1OCC -5.75%
CCCOc1ccccc1-c1nc(SCCC(=O)O)n[nH]1 -18.4%
COc1ccccc1-c1nc(C(F)(F)F)c(OC)o1 -5.84%
CCOC(=O)N1CCC(O)(c2cc(C)c(C)cc2C)CC1 2.31%
CC1Cn2c(nnc2-c2cccs2)S1 (configuration not stated) -19.2%
CCN(Cc1nc2ccccc2c(=O)[nH]1)Cc1cc(=O)oc2cc(C)c(C)cc12 -2.52%
O=C(O)[C@@H]1CCCN1c1ncnc2sc3c(c12)CCC3 5%
CCSc1nc2c(c(=O)[nH]1)C(c1cccnc1)C(C(=O)OC(C)C)=C(C)N2 (configuration not stated) -1.79%
CCCCSc1nnc(-c2ccc(NC(=O)CC)cc2)n1C -21.9%
COc1ccc(NC(=O)CCNC(=O)Cn2ccc3ccccc3c2=O)c(OC)c1 -0.805%
CSc1cccc(NC(=O)CSc2ccccc2)c1 -12.8%
CC(Nc1nc(N2CCCC2)nc2ccccc12)c1ccccc1 (configuration not stated) -5.16%
Cc1cc(Cl)ccc1N1C(=O)CC(SCCC(=O)O)C1=O (configuration not stated) 0.27%
COc1ccc(CC(NC(C)=O)C(=O)NC2CCN(C(=O)Nc3ccc(C#N)cc3)CC2)cc1OC (configuration not stated) -1.03%
Cc1ccc(-c2noc(CSc3nnc(-c4ccccc4)n3C)n2)cc1 13.8%
O=C1CSC(c2cccc(F)c2)N1c1ccccc1F (configuration not stated) 6.64%
Nc1nc(SCCOc2ccccc2)n[nH]1 6.28%
CCOC(=O)c1cnc2sccn2c1=O -15.3%
CC(C)COC(=O)C1C2C=CC3(CN(C(C)c4ccc(Br)cc4)C(=O)C13)O2 (configuration not stated) 15.3%
CCC(C)n1[nH]c(=O)c2c(C)cc(C)nc21 (configuration not stated) 5.71%
COC(=O)Cc1c(C)c2ccc(OCC(=O)NCc3ccc4c(c3)OCO4)cc2oc1=O -21.1%
CC(C(=O)N1CCOCC1)N1c2cccc3cccc(c23)S1(=O)=O (configuration not stated) -6.66%
Cc1cc(C)cc(N(C(C)C(=O)Nc2c(C)n(C)n(-c3ccccc3)c2=O)S(C)(=O)=O)c1 (configuration not stated) -10.4%
CS(=O)(=O)N(Cc1nc2sc3c(c2c(=O)[nH]1)CCCC3)C1CCCCC1 9.07%
O=C(Nc1cccnc1)c1ccc2c(c1)OCO2 6.74%
CCOC(=O)N1CCN(CC(=O)c2c(C)[nH]c3ccccc23)CC1 8.75%
CCOC(=O)CSc1nnc(CNC(=O)c2cccs2)n1-c1cc(OC)ccc1OC 6.52%
Cc1cc(Cl)c(S(=O)(=O)NCCC(=O)O)cc1OCC(N)=O -0.81%
O=C(Cn1nnc(-c2ccc(CN3CCOCC3)cc2)n1)NC1CCCCC1 -1.75%
Cc1nn(-c2ccccc2)c2[nH]c(C(F)(F)F)cc(=O)c12 -5.63%
CCC(Oc1ccccc1)C(=O)NCc1cccnc1 (configuration not stated) -21.9%
Cc1cc(C(=O)NCCCc2ccccc2)no1 -3.97%
COCCn1c(CN(Cc2ccccc2)Cc2ccccc2)nc2c1c(=O)n(C)c(=O)n2C 12.3%
CCn1cc(NC(=O)Nc2ccc(OC)c(OC)c2)c(C(N)=O)n1 -17.1%
COCCCN1C(=O)C(=O)/C(=C(/O)c2ccc3c(c2)CC(C)O3)C1c1cccnc1 (configuration not stated) -17.6%
Cc1ccc(SCCN2C(=O)NC(C)(C)C2=O)cc1 4.35%
Cc1occc1C(=O)Nc1nnc(C2CCCCC2)s1 0.21%
Cc1cc(C)nc(SCc2nnc(SCC(=O)Nc3ncc(C)s3)n2Cc2ccco2)n1 -3.82%
CCOC(=O)Cc1csc(NC(=O)CN(C)S(=O)(=O)c2ccc3c(c2)CCC(=O)N3)n1 3.09%
CCOC(=O)c1ccc(NC(=O)CSc2nnc(COc3ccccc3OC)n2C)cc1 -14.8%
Cc1ccc(S(=O)(=O)NCc2nc3ccccc3c(=O)n2N)cc1 -21.5%
O=C(CS(=O)(=O)Cc1ccccc1)Nc1cccnc1 6.45%
CC(c1nnc(SCC(=O)Nc2sccc2C#N)n1-c1ccc(Cl)cc1)N(C)C (configuration not stated) -3.98%
Cc1ccc(-c2noc(-c3ccccc3C(=O)NCC3CCCO3)n2)cc1 (configuration not stated) 8.67%
Cc1cc2c(cc1C)NC(c1ccccn1)C1=C(CC(C)(C)CC1=O)N2 (configuration not stated) -18.9%

Reference: PubChem BioAssay AID552 (SRMLSC, 2006)
